For assay [1], the species on record is Rattus norvegicus. The assay is described as follows: Tested for the inhibition of bone resorption by measuring mean total resorption at 10 e -6 M (sd 3349). It counts as functional. In outline: (§1)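 Osteoclasts mechanically disaggregated from neonatal rat long bones into Hepes-buffered medium 199, settled 30 s, allowed to attach to bone slices (2.5 mm²) for 15 min at 37 °C, washed, then cultured overnight in 10% newborn calf serum in Hanks-buffered MEM with or without drug. Cells removed with 10% NaOCl, slices gold-coated, entire surface scanned by SEM for pit number, pit size and resorbed plan area. Student's t-test.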

Assay [2] is filed under the species Rattus norvegicus. The assay is described as follows: Tested for the inhibition of bone resorption by measuring number of pits/slice at 10 e -5 M (sd 1.88). Type of assay: functional. In outline:
as §1

For assay [3], the species on record is Rattus norvegicus. The assay is described as follows: Tested for inhibition of bone resorption by osteoclasts in a bone slice assay in rats at 10 e -5 M. It counts as functional. In outline: as §1
Assay [4] is filed under the species Rattus norvegicus. Nature of the assay: Tested for the inhibition of bone resorption by measuring mean total resorption at 10 e -8 M (sd 5079). It counts as functional. In outline:
as §1

The species entered for assay [5] is Rattus norvegicus. The assay is described as follows: Tested for the inhibition of bone resorption by measuring number of pits/slice at 10 e -8 M (sd 5.51). Type of assay: functional. In outline: as §1
Assay [6] is described as follows: Tested for the inhibition of reversibility of hog gastric H+/K+-ATPase at 0.01 uM (200-fold dilution after pre-incubation). It counts as functional, Sus scrofa, Stomach. Further details: scale not given: the % may be the effect or the level left.
The species named for assay [7] is Rattus norvegicus. The assay is described as follows: Tested for the inhibition of bone resorption by measuring mean pit size at 10 e -7 M (sd 1032). Type of assay: functional. Summed up:
as §1

For assay [8], the species on record is Rattus norvegicus. Nature of the assay: Tested for the inhibition of bone resorption by measuring mean pit size at 10 e -6 M (sd 814). It counts as functional. In outline:
as §1

Assay [9] is filed under the species Rattus norvegicus. The assay is described as follows: Tested for the inhibition of bone resorption by measuring mean pit size at 10 e -5 M (sd 562). Type of assay: functional. In outline:
as §1

For assay [10], the species on record is Rattus norvegicus. Nature of the assay: Tested for the inhibition of bone resorption by measuring number of pits/slice at 10 e -7 M (sd 3.94). It counts as functional. Summed up: as §1
The species entered for assay [11] is Rattus norvegicus. The assay is described as follows: Tested for the inhibition of bone resorption by measuring mean total resorption at 10 e -7 M (sd 4088). Type of assay: functional. Summed up: as §1
Assay [12] in a line: Tested for reversible inhibition against gastric H+/K+-ATPase isolated from porcine gastric microsomes; value ranges from 3-10 uM. It counts as functional, Sus scrofa, Stomach.
Assay [13] in a line: Tested for the inhibition of reversibility of hog gastric H+/K+-ATPase at 2 uM. It counts as functional, Sus scrofa, Stomach. Further details: scale not given: the % may be the effect or the level left.
For assay [14], the species on record is Rattus norvegicus. Nature of the assay: Tested for the inhibition of bone resorption by measuring number of pits/slice at 10 e -6 M (sd 3.46). Type of assay: functional. Summed up:
as §1

For assay [15], the species on record is Rattus norvegicus. Nature of the assay: Tested for the inhibition of bone resorption by measuring mean pit size at 10 e -8 M (sd 1092). It counts as functional. In outline:
as §1

The species entered for assay [16] is Rattus norvegicus. The assay is described as follows: Tested for the inhibition of bone resorption by measuring mean total resorption at 10 e -5 M (sd 1111). Type of assay: functional. In outline: as §1
Assay [17] in a line: Tested for the inhibition of reversibility of hog gastric H+/K+-ATPase at 10 uM. Type of assay: functional, Sus scrofa, Stomach. Further details: scale not given: the % may be the effect or the level left.
Assay [18] is described as follows: Tested for the inhibition of reversibility of hog gastric H+/K+-ATPase at 0.05 uM (200-fold dilution after pre-incubation). It counts as functional, Sus scrofa, Stomach. On the set-up: scale not given: the % may be the effect or the level left.
The species named for assay [19] is Rattus norvegicus. The assay is described as follows: Tested for the inhibition of bone resorption by measuring number of pits/slice at 10 e -7 M (sd 3.53). It counts as functional. Summed up:
as §1

The species entered for assay [20] is Rattus norvegicus. Nature of the assay: Tested for inhibition of bone resorption by osteoclasts in a bone slice assay in rats at 10 e -7 M. Type of assay: functional. Summed up: as §1
For assay [21], the species on record is Rattus norvegicus. The assay is described as follows: Tested for the inhibition of bone resorption in neonatal rat long bones by measuring mean total resorption at 10 e -7 M (sd 4081). It counts as functional. Summed up:
as §1

Assay [22] can be described thus: Tested for reversible inhibition against gastric H+/K+-ATPase isolated from porcine gastric microsomes; value ranges from […]. Type of assay: functional, Sus scrofa, Stomach.
The species named for assay [23] is Rattus norvegicus. The assay is described as follows: Tested for the inhibition of bone resorption in neonatal rat long bones by measuring mean total resorption at 10 e -6 M (sd 4446). Type of assay: functional. Summed up: as §1
The species named for assay [24] is Rattus norvegicus. The assay is described as follows: Tested for the inhibition of bone resorption by measuring mean pit size at 10 e -6 M (sd 963). It counts as functional. In outline: as §1
Assay [25] is filed under the species Rattus norvegicus. Nature of the assay: Tested for the inhibition of bone resorption in neonatal rat long bones by measuring mean total resorption at 10 e -8 M (sd 7210). Type of assay: functional. In outline: as §1
For assay [26], the species on record is Rattus norvegicus. Nature of the assay: Tested for the inhibition of bone resorption by measuring number of pits/slice at 10 e -5 M (sd 2.74). Type of assay: functional. Summed up:
as §1

For assay [27], the species on record is Rattus norvegicus. The assay is described as follows: Tested for the inhibition of bone resorption by measuring mean total resorption at 10 e -5 M (sd 2675). Type of assay: functional. Summed up: as §1
The species named for assay [28] is Rattus norvegicus. Nature of the assay: Tested for the inhibition of bone resorption by measuring mean pit size at 10 e -5 M (sd 1012). Type of assay: functional. In outline:
as §1

Assay [29] is filed under the species Rattus norvegicus. The assay is described as follows: Tested for the inhibition of bone resorption by measuring number of pits/slice at 10 e -8 M (sd 4.87). Type of assay: functional. Summed up: as §1
The species entered for assay [30] is Rattus norvegicus. Nature of the assay: Tested for the inhibition of bone resorption by measuring number of pits/slice at 10 e -6 M (sd 3.87). Type of assay: functional. In outline: as §1
For assay [31], the species on record is Rattus norvegicus. The assay is described as follows: Tested for the inhibition of bone resorption in neonatal rat long bones by measuring mean pit size at 10 e -8 M (sd 1498). It counts as functional. In outline:
as §1

In general, IC50 refers to the concentration that inhibits the measured activity by half.

For `CCOC(=O)c1cnc2c(OC)cccc2c1Nc1ccccc1C`, the Mean total resorption in the assay filed under Rattus norvegicus [1] turned out to be 7300 um2; in the assay filed under Rattus norvegicus [4], 8740 um2; in the assay listed under Rattus norvegicus [11], 9060 um2; in the assay filed under Rattus norvegicus [16], 1270 um2. The No. of pits/slice turned out to be 2.67 in the assay listed under Rattus norvegicus [2], 9.83 in the assay filed under Rattus norvegicus [5], 9.5 in the assay listed under Rattus norvegicus [10] and 9.17 in the assay filed under Rattus norvegicus [14]. In addition, the IC50 was 4 µM in the assay listed under Rattus norvegicus [3] and 3 µM in assay [12]. The Activity turned out to be 90% in [6] and 66% in assay [13]. Besides, the Mean pit size in the assay listed under Rattus norvegicus [7] worked out at 919 µm²; in the assay listed under Rattus norvegicus [8], 798 µm²; in the assay listed under Rattus norvegicus [9], 477 µm²; in the assay listed under Rattus norvegicus [15], 926 µm².
As for `CCOC(=O)CCC(=O)c1cnc2c(OC)cccc2c1Nc1ccccc1C`, the Activity in assay [17] is given as 60%; in assay [18], 100%. Moreover, the No. of pits/slice came to 4.67 in the assay filed under Rattus norvegicus [19], 2.22 in the assay filed under Rattus norvegicus [26], 5.89 in the assay filed under Rattus norvegicus [29] and 3.39 in the assay filed under Rattus norvegicus [30]. The IC50 in the assay listed under Rattus norvegicus [20] stood at 2 µM; in [22], 10 µM. The Mean total resorption in the assay listed under Rattus norvegicus [21] is 4790 um2; in the assay filed under Rattus norvegicus [23], 4040 um2; in the assay filed under Rattus norvegicus [25], 8400 um2; in the assay listed under Rattus norvegicus [27], 2040 um2. Also, the Mean pit size in the assay filed under Rattus norvegicus [24] was determined as 1190 µm²; in the assay filed under Rattus norvegicus [28], 948 µm²; in the assay listed under Rattus norvegicus [31], 1450 µm².

Source of the values: ChEMBL document CHEMBL1126807, “Inhibition of bone resorption by H+/K(+)-ATPase inhibitors” (J Med Chem, 1993).
